Results from PMC8159431 (Chemical Science, 2020).
Like-named read-outs stand apart in the source and are kept apart here.

Columns and labels:
Format in all cases: binding
[1] = target: tau aggregates (Tau-441 human) (Homo sapiens, UniProt P10636); test: Fluorimeter assay with aliquots of the tau aggregation; details: tau aggregates at different time points
Aβ40 aggregates = Aβ40 aggregates (Homo sapiens, UniProt P05067)
Procedure, shortened: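 Aβ40 aggregates were taken at 90 min, 200 min and 24 h from a compound-free aggregation run and ultracentrifuged. They were titrated with a range of probe concentrations, and fluorescence intensity was read. Kd was obtained by curve fitting (n = 3). Binding ratio is Kd relative to the Kd of the 50% sucrose tau fraction.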

[2] = target: tau (0N4R) aggregates, sucrose gradient fractions (Homo sapiens, UniProt P10636)
Procedure, shortened: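 Tau aggregates were separated by sucrose gradient ultracentrifugation into 10–50% fractions, and the 20% fraction was characterised by TEM. Each fraction was titrated with the test compound and fluorescence intensity was read. Kd was obtained by curve fitting (n = 3–6). Ratios compare Kd with the 50% sucrose tau Kd, and tau Kd with the Kd for Aβ40 aggregates at 200 min.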

Aβ40 aggregates, sequence (P05067 672-711 limits assumed): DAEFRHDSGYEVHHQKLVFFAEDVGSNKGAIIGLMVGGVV
tau (0N4R) aggregates, sucrose gradient fractions, sequence (P10636 1-383 isoform P10636-6): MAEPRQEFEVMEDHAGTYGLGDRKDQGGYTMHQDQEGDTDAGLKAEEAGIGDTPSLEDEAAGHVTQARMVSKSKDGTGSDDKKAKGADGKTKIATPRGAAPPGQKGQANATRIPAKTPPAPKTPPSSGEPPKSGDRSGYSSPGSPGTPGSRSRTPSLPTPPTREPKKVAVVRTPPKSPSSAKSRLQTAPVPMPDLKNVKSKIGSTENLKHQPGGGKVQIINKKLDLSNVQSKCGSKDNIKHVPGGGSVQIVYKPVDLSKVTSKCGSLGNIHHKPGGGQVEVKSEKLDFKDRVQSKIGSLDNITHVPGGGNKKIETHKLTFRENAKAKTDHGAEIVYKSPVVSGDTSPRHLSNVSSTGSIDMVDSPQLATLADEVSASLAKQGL
tau aggregates (Tau-441 human), sequence (P10636 1-441 isoform P10636-8): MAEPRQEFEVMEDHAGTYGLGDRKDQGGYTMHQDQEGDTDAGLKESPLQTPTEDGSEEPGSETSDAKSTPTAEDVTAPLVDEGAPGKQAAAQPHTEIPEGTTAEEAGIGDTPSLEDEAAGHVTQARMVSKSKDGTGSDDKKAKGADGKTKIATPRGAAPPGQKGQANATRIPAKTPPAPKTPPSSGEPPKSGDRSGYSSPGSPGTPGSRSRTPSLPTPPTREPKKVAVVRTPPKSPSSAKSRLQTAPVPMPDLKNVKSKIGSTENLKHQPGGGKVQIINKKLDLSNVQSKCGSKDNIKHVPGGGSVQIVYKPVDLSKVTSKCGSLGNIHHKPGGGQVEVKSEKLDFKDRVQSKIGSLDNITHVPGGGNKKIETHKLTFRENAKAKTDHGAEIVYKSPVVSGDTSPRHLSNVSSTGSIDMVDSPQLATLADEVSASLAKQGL

emission spectrum shift over the tau aggregation [1]: No emission spectrum shifts
binding ratio (Kd compared with the 50% sucrose tau Kd) (Aβ40 aggregates; 200 minute Aβ): 5
binding ratio (Kd compared with the 50% sucrose tau Kd) (Aβ40 aggregates; 24 hour Aβ): 3
Kd (Aβ40 aggregates; Aβ40 aggregates at 90 min): no binding affinity
Kd (Aβ40 aggregates; Kd, Aβ40 aggregates at 200 min): 930 ± 300 nM
Kd (Aβ40 aggregates; Kd, Aβ40 aggregates at 24 h): 650 ± 190 nM
binding ratio (Kd compared with the 50% sucrose tau Kd) ([2]; 10% sucrose tau): 148
binding ratio (Kd compared with the 50% sucrose tau Kd) ([2]; 20% sucrose tau): 14
binding ratio (Kd compared with the 50% sucrose tau Kd) ([2]; 30% sucrose tau): 26
binding ratio (Kd compared with the 50% sucrose tau Kd) ([2]; 40% sucrose tau): 6
binding ratio (Kd compared with the 50% sucrose tau Kd) ([2]; 50% sucrose tau): 1
Kd ([2]; 10% sucrose tau fraction): 29600 ± 2100 nM
Kd ([2]; 20% sucrose tau fraction): 2750 ± 570 nM
Kd ([2]; 40% sucrose tau fraction): 1290 ± 200 nM
Kd ([2]; 50% sucrose tau fraction): 200 ± 10 nM
Compound: O=C(O)Cc1cc(-c2ccc(C(=O)O)s2)sc1-c1ccc(-c2sc(-c3ccc(C(=O)O)s3)cc2CC(=O)O)s1 [pFTAA, 3''',4'-bis(carboxymethyl)-[2,2':5',2'':5'',2''':5''',2''''-quinquethiophene]-5,5''''-dicarboxylic acid]
